The viability is a read-out of living cells in per cent, often relative to untreated cells. Usually inhibition stands for the change of the read-out against control, counted positive when it falls.

Calls of active or inactive are those of the source.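 How the source made its calls, unless noted: active means viability at or under a set limit in both replicates, limit being median viability minus 3 SD (cut at about 48% in these data, passing the limit was not always enough); inconclusive means at or under the limit in just one replicate; inactive means at or above the limit in both replicates.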

These results are taken from PubChem BioAssay.

Test [1] in a line: SK-BR-3 cell growth inhibitors, pilot screen, 24 h, human (AID 572;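 active means viability at or below 10% of carrier control in both of two separate runs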;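 further: compound exposure lasted between 18 and 24 h rather than exactly 24 h; 100% = carrier-treated control wells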). To be noted: SK-BR-3 viability, CellTiter-Glo luminescence, at 10 µM, stronger effect = lower value. Background: Cellular ATP, detected with luciferase, serves as a proxy for viable cell number.
Test [2] can be described thus: HUVEC growth inhibition – cell-based, human, primary screen (AID 575;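 active means viability at or below 30% in both replicate assays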;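 further: 100% = median of untreated cell wells with 0.1% DMSO on each plate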). Conditions: HUVEC proliferation, CellTiter-Glo luminescence, 72 h; at 10 µM; stronger effect = lower value. Summed up: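 System – primary HUVEC, no more than 12 passages · Medium – Low-serum (2% FBS) EBM, supplemented · Times – 72 h exposure, 37 °C, 5% CO2, 30 min RT equilibration · Measured by – luminescent ATP assay · Read-out – % viability relative to median vehicle-well signal on each plate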

Test [3] in a line: growth inhibitors of H69AR lung tumor, primary screen, human, duplicate replicates (AID 580).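 Further: 100% = mean luminescence of untreated wells and 0% = no signal.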 To be noted: H69AR lung tumor cells viability, ATP luminescence, 72 h; at 10 µM; stronger effect = lower value.
Test [4] can be described thus: reversal of MRP1-mediated doxorubicin resistance, pilot screen, H69AR cells, doxorubicin co-treatment (AID 601;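 active means viability loss from added drug above about 55%, and viability with drug at most 40%, in both replicates, limit read from the data, passing the limit was not always enough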). Conditions: CellTiter-Glo, 72 h, at 10 µM; for differential viability (reversal): stronger effect = higher value.
Test [5] can be described thus: 384-well plate pilot, post-Golgi transport modulator project, inhibition of yeast transport mutant growth (AID 636; in the data active means inhibition above about 31%). To be noted: absorbance 615 nm, about 18 h, stronger effect = higher value.
The nature of test [6]: growth suppression of yeast trafficking mutant, preliminary HTS, modulators of trafficking downstream of Golgi apparatus project, 1536-format plate, OD 615 nm (AID 637; in the data active means inhibition above about 30%). To be noted: yeast transport mutant growth, absorbance 615 nm, 18 h; stronger effect = higher value.
Setting [7] is: H69AR cells + 2 uM doxorubicin, measured here: viability with 2 uM doxorubicin, stronger effect = lower value.
Where [8] appears, read: H69AR cells, compound alone cytotoxicity.

`CCCCCC#CCC#CCC#CCC#CCCCC(=O)O`: the viability is 152% (inactive) in test [1]; 66.2% (inactive) in test [2]; 93.6% (inactive) in test [3]; 93.9% in test [4] (setting [7]); 93.6% in test [4] (setting [8]). The differential viability (reversal) in test [4] (H69AR cells + 2 uM doxorubicin) is -0.29% (inactive). In addition, the inhibition in test [5] was 0.78% (inactive); in test [6], 8.33% (inactive).

With `COc1ccc(OC)c(NC(=O)C23CCC(C)(C(=O)C2)C3(C)C)c1` (stereo not given), the viability in test [1] was 72% (inactive); in test [2] it was 101% (inactive); in test [3], 102% (inactive); in test [4] (setting [7]), 103%; in test [4] (setting [8]), 102%. The differential viability (reversal) in test [4] (H69AR cells + 2 uM doxorubicin) was -0.69% (inactive). Besides, the results for the inhibition in test [5] and in test [6] were -6.3% (inactive) and -2.73% (inactive), respectively.

As for `COC(=O)CCC(=O)CN`, the viability was 111% (inactive) in test [1]; 92.9% (inactive) in test [2]; 88.6% (inactive) in test [3]; 92.8% in test [4] (setting [7]); 88.6% in test [4] (setting [8]). Besides, in test [4] (H69AR cells + 2 uM doxorubicin), the differential viability (reversal) was -4.23% (inactive). The inhibition in test [5] is -1.3% (inactive); in test [6], 5.67% (inactive).

Consider `Cc1ccccc1NC(=O)CN1CCC(NC(=O)Nc2ccccc2)CC1`, for which the viability in test [1] is 108% (inactive); in test [2], 104% (inactive); in test [3] it was 84.8% (inactive); in test [4] (setting [7]), 89.1%; in test [4] (setting [8]), 84.8%. Also, in test [4] (H69AR cells + 2 uM doxorubicin), the differential viability (reversal) is -4.37% (inactive). In addition, the inhibition was -7.7% (inactive) in test [5] and -3.64% (inactive) in test [6].

In the case of `Cn1c(=O)c2c(nc(SCC(=O)N3CCCc4ccccc43)n2C)n(C)c1=O`, the viability is 94% (inactive) in test [1]; 107% (inactive) in test [2]; 102% (inactive) in test [3]; 93.9% in test [4] (setting [7]); 102% in test [4] (setting [8]). For the same compound, in test [4] (H69AR cells + 2 uM doxorubicin), the differential viability (reversal) was 7.81% (inactive). The inhibition was 1.22% (inactive) in test [5] and -2.73% (inactive) in test [6].

Regarding `O=C(CN1CCSCC1)N1CCc2[nH]c3ccc(Br)cc3c2C1`, the viability in test [1] was 84% (inactive); in test [2] it was 69.7% (inactive); in test [3] it was 88.6% (inactive); in test [4] (setting [7]), 81.5%; in test [4] (setting [8]) it was 88.6%. Besides, the differential viability (reversal) in test [4] (H69AR cells + 2 uM doxorubicin) was 7.04% (inactive). The inhibition in test [5] is -4.93% (inactive); in test [6], 2.18% (inactive).

As for `Cn1c(=O)[nH]c(=O)c2c1nc(Br)n2Cc1ccccc1F`, the viability in test [1] was 116% (inactive); in test [2] it was 78% (inactive); in test [3], 86.9% (inactive); in test [4] (setting [7]), 70.2%; in test [4] (setting [8]), 86.9%. In addition, in test [4] (H69AR cells + 2 uM doxorubicin), the differential viability (reversal) was 16.6% (inactive). Also, the inhibition is 3.15% (inactive) in test [5] and 3.87% (inactive) in test [6].

As to `CN(C(=O)C1CCCO1)c1nnc(-c2ccncc2)s1` (stereo not given), the viability in test [1] was 81% (inactive); in test [2], 111% (inactive); in test [3], 100% (inactive); in test [4] (setting [7]) it was 92.7%; in test [4] (setting [8]), 100%. Moreover, the differential viability (reversal) in test [4] (H69AR cells + 2 uM doxorubicin) was 7.37% (inactive). Moreover, the inhibition in test [5] was -3.24% (inactive); in test [6] it was -1.82% (inactive).

In the case of `O=C(CCN1C(=O)c2ccccc2C1=O)N1CCN(C(=O)c2ccccc2)CC1`, the viability in test [1] is 106% (inactive); in test [2], 108% (inactive); in test [3], 101% (inactive); in test [4] (setting [7]), 92.3%; in test [4] (setting [8]), 101%. In addition, the differential viability (reversal) in test [4] (H69AR cells + 2 uM doxorubicin) is 8.3% (inactive). The results for the inhibition in test [5] and in test [6] were -3.25% (inactive) and 4.59% (inactive), respectively.

`COc1cccc(-c2nnn(CC(=O)O)n2)c1`: the viability in test [1] is 149% (inactive); in test [2], 100% (inactive); in test [3], 91% (inactive); in test [4] (setting [7]) it was 89.3%; in test [4] (setting [8]) it was 91%. The differential viability (reversal) in test [4] (H69AR cells + 2 uM doxorubicin) is 1.7% (inactive). In addition, the inhibition in test [5] is -1.43% (inactive); in test [6], 1.97% (inactive).

On to `CC(C)OC(=O)CSc1nnc(-c2cccnc2)n1Cc1ccccc1`, for which the viability in test [1] is 86% (inactive); in test [2] it was 105% (inactive); in test [3] it was 89.9% (inactive); in test [4] (setting [7]), 80.2%; in test [4] (setting [8]), 89.9%. Moreover, the differential viability (reversal) in test [4] (H69AR cells + 2 uM doxorubicin) is 9.68% (inactive). Moreover, the inhibition in test [5] was -5.81% (inactive); in test [6], 0.18% (inactive).

Consider `O=C(c1c(Cl)nc2sccn12)N(C(=O)c1c(Cl)nc2sccn12)c1ccc(Cl)cn1`, for which the viability in test [1] is 131% (inactive); in test [2] it was 43.6% (inactive); in test [3] it was 70.8% (inactive); in test [4] (setting [7]), 78.7%; in test [4] (setting [8]), 70.8%. In test [4] (H69AR cells + 2 uM doxorubicin), the differential viability (reversal) was -7.89% (inactive). In addition, the figures for the inhibition in test [5] and in test [6] were -3.38% (inactive) and 3.11% (inactive), respectively.

For the compound `O=C1C2ON(c3ccc(Cl)cc3)C(c3ccco3)C2C(=O)N1c1ccccc1` (stereo not given), the viability in test [1] is 116% (inactive); in test [2] it was 81.4% (inactive); in test [3], 100% (inactive); in test [4] (setting [7]), 91.2%; in test [4] (setting [8]), 100%. For the same compound, in test [4] (H69AR cells + 2 uM doxorubicin), the differential viability (reversal) was 8.97% (inactive). The inhibition was -2.6% (inactive) in test [5] and -3.61% (inactive) in test [6].

Consider `Cc1occc1C(=O)Nc1ccc(S(=O)(=O)N2CCN(C)CC2)cc1`, for which the viability was 71% (inactive) in test [1]; 89.2% (inactive) in test [2]; 90.4% (inactive) in test [3]; 84.5% in test [4] (setting [7]); 90.4% in test [4] (setting [8]). The differential viability (reversal) in test [4] (H69AR cells + 2 uM doxorubicin) is 5.85% (inactive). Also, the inhibition in test [5] was -3.01% (inactive); in test [6], 1.82% (inactive).

As to `O=C(Nc1ccccc1C(=O)N1CCOCC1)c1cccc(S(=O)(=O)N2CCCC2)c1`, the viability in test [1] is 112% (inactive); in test [2] it was 92.3% (inactive); in test [3], 88.2% (inactive); in test [4] (setting [7]) it was 89.3%; in test [4] (setting [8]) it was 88.2%. Also, the differential viability (reversal) in test [4] (H69AR cells + 2 uM doxorubicin) is -1.19% (inactive). The inhibition in test [5] was -2.08% (inactive); in test [6] it was 0.49% (inactive).
